Results taken from ChEMBL document CHEMBL5303300, “EUbOPEN Chemogenomics Library - Multiplex” (2023).
“And” between values parts separate entries of the source, which are not always exact repeats. Equal entries are not always repeated.

How the values were obtained:
U2OS = experiment: Multiplex assay against U2OS; assay type: toxicity, cell-based; settings: human, number of replicates 2
In short: (§1)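 Phenotypes for tubulin, mitochondrial mass and membrane permeability are expressed as per cents of healthy-nucleus cells. Cells were stained live at seeding with Hoechst33342, BioTracker Green Microtubule Cytoskeleton Dye, MitoTracker Red and Annexin V Alexa Fluor 680, then imaged after compound addition on a CQ1 microscope at 37°C and 5% CO2. Machine-learning gating in CellPathfinder separated Hoechst high-intensity objects from normal cells, divided normal cells by nuclear state (healthy, pyknosed, fragmented) and divided pyknosed cells into mitotic or apoptotic.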

HEK-293T = experiment: Multiplex assay against HEK293T; assay type: toxicity, cell-based; settings: human, number of replicates 2; in short: as §1
[1] = 24 h, 10 µM, compound concentration 10 uM
[2] = 48 h, 1 µM, compound concentration 1 uM
[3] = 48 h, 10 µM, compound concentration 10 uM
[4] = 12 h, 1 µM, compound concentration 1 uM
[5] = 12 h, 10 µM, compound concentration 10 uM
[6] = 24 h, 1 µM, compound concentration 1 uM

Q: Which “Population Fragmented Nuclei (%)” value (U2OS; [1]) does the source give for `CCC(=O)O[C@@H](OP(=O)(CCCCc1ccccc1)CC(=O)N1C[C@H](C2CCCCC2)C[C@H]1C(=O)[O-])C(C)C.[Na+]` (stereo partly specified) here?
A: 4%

Q: What about the “Population Healthy Nuclei (%)” value (U2OS; [1]) of the same compound?
A: 71% and 87%

Q: What about the “Population Hoechst High Intensity Objects (%)” value (U2OS; [1]) of the same compound?
A: 0%

Q: What about the “Population Membrane Permeable-Phenotype (%)” value (U2OS; [1]) of the same compound?
A: 6% and 1%

Q: What about the “Population Mitochondria Different-Phenotype (%)” value (U2OS; [1]) of the same compound?
A: 0%

Q: What about the “Population Mitotic Cells (%)” value (U2OS; [1]) of the same compound?
A: 20% and 58%

Q: And the “Population Normal (%)” value (U2OS; [1])?
A: 100% and 99%

Q: And the “Population Pyknosed Nuclei (%)” value (U2OS; [1])?
A: 23% and 8%

Q: And the “Population Tubulin-Different-Phenotype (%)” value (U2OS; [1])?
A: 80% and 83%

Q: And the “Population Apoptotic (%)” value (U2OS; [2])?
A: 50% and 84%

Q: What about the “Population Healthy Nuclei (%)” value (U2OS; [2]) of the same compound?
A: 72% and 90%

Q: And the “Population Hoechst High Intensity Objects (%)” value (U2OS; [2])?
A: 0%

Q: What about the “Population Membrane Permeable-Phenotype (%)” value (U2OS; [2]) of the same compound?
A: 0% and 1%

Q: What about the “Population Mitochondria Different-Phenotype (%)” value (U2OS; [2]) of the same compound?
A: 0%

Q: What about the “Population Normal (%)” value (U2OS; [2]) of the same compound?
A: 100% and 99%

Q: What about the “Population Pyknosed Nuclei (%)” value (U2OS; [2]) of the same compound?
A: 10% and 6%

Q: And the “Population Tubulin-Different-Phenotype (%)” value (U2OS; [2])?
A: 87% and 85%

Q: And the “Population Apoptotic (%)” value (U2OS; [3])?
A: 75% and 46%

Q: What about the “Population Healthy Nuclei (%)” value (U2OS; [3]) of the same compound?
A: 64% and 92%

Q: And the “Population Hoechst High Intensity Objects (%)” value (U2OS; [3])?
A: 0%

Q: And the “Population Membrane Permeable-Phenotype (%)” value (U2OS; [3])?
A: 4% and 0%

Q: And the “Population Mitochondria Different-Phenotype (%)” value (U2OS; [3])?
A: 0%

Q: What about the “Population Mitotic Cells (%)” value (U2OS; [3]) of the same compound?
A: 25% and 53%

Q: And the “Population Normal (%)” value (U2OS; [3])?
A: 100%

Q: What about the “Population Tubulin-Different-Phenotype (%)” value (U2OS; [3]) of the same compound?
A: 70% and 85%

Q: What about the “Population Apoptotic (%)” value (HEK-293T; [4]) of the same compound?
A: 44% and 35%

Q: What about the “Population Fragmented Nuclei (%)” value (HEK-293T; [4]) of the same compound?
A: 2% and 1%

Q: What about the “Population Healthy Nuclei (%)” value (HEK-293T; [4]) of the same compound?
A: 86% and 85%

Q: And the “Population Hoechst High Intensity Objects (%)” value (HEK-293T; [4])?
A: 5% and 6%

Q: What about the “Population Membrane Permeable-Phenotype (%)” value (HEK-293T; [4]) of the same compound?
A: 3%

Q: What about the “Population Mitochondria Different-Phenotype (%)” value (HEK-293T; [4]) of the same compound?
A: 17% and 15%

Q: What about the “Population Mitotic Cells (%)” value (HEK-293T; [4]) of the same compound?
A: 55% and 64%

Q: And the “Population Normal (%)” value (HEK-293T; [4])?
A: 94% and 93%

Q: And the “Population Pyknosed Nuclei (%)” value (HEK-293T; [4])?
A: 11% and 12%

Q: What about the “Population Tubulin-Different-Phenotype (%)” value (HEK-293T; [4]) of the same compound?
A: 46% and 44%

Q: What about the “Total Cell Count” value (HEK-293T; [4]) of the same compound?
A: 721 and 624

Q: And the “Population Apoptotic (%)” value (HEK-293T; [5])?
A: 28% and 35%

Q: And the “Population Fragmented Nuclei (%)” value (HEK-293T; [5])?
A: 2% and 3%

Q: And the “Population Healthy Nuclei (%)” value (HEK-293T; [5])?
A: 84% and 86%

Q: And the “Population Hoechst High Intensity Objects (%)” value (HEK-293T; [5])?
A: 5% and 6%

Q: What about the “Population Membrane Permeable-Phenotype (%)” value (HEK-293T; [5]) of the same compound?
A: 1% and 3%

Q: What about the “Population Mitochondria Different-Phenotype (%)” value (HEK-293T; [5]) of the same compound?
A: 13%

Q: What about the “Population Mitotic Cells (%)” value (HEK-293T; [5]) of the same compound?
A: 71% and 64%

Q: And the “Population Normal (%)” value (HEK-293T; [5])?
A: 94% and 93%

Q: And the “Population Pyknosed Nuclei (%)” value (HEK-293T; [5])?
A: 12% and 10%

Q: What about the “Population Tubulin-Different-Phenotype (%)” value (HEK-293T; [5]) of the same compound?
A: 51% and 50%

Q: What about the “Total Cell Count” value (HEK-293T; [5]) of the same compound?
A: 743 and 727

Q: And the “Population Apoptotic (%)” value (HEK-293T; [6])?
A: 40% and 41%

Q: What about the “Population Fragmented Nuclei (%)” value (HEK-293T; [6]) of the same compound?
A: 5% and 3%

Q: And the “Population Healthy Nuclei (%)” value (HEK-293T; [6])?
A: 86% and 88%

Q: And the “Population Hoechst High Intensity Objects (%)” value (HEK-293T; [6])?
A: 7% and 8%

Q: And the “Population Membrane Permeable-Phenotype (%)” value (HEK-293T; [6])?
A: 3%

Q: What about the “Population Mitochondria Different-Phenotype (%)” value (HEK-293T; [6]) of the same compound?
A: 4% and 5%

Q: What about the “Population Mitotic Cells (%)” value (HEK-293T; [6]) of the same compound?
A: 59% and 58%

Q: And the “Population Normal (%)” value (HEK-293T; [6])?
A: 92% and 91%

Q: What about the “Population Pyknosed Nuclei (%)” value (HEK-293T; [6]) of the same compound?
A: 7% and 8%

Q: And the “Population Tubulin-Different-Phenotype (%)” value (HEK-293T; [6])?
A: 26% and 30%

Q: What about the “Total Cell Count” value (HEK-293T; [6]) of the same compound?
A: 1141 and 899

Q: And the “Population Apoptotic (%)” value (HEK-293T; [1])?
A: 18% and 31%

Q: And the “Population Fragmented Nuclei (%)” value (HEK-293T; [1])?
A: 3% and 4%

Q: And the “Population Healthy Nuclei (%)” value (HEK-293T; [1])?
A: 89% and 88%

Q: What about the “Population Hoechst High Intensity Objects (%)” value (HEK-293T; [1]) of the same compound?
A: 6% and 9%

Q: What about the “Population Membrane Permeable-Phenotype (%)” value (HEK-293T; [1]) of the same compound?
A: 3% and 2%

Q: And the “Population Mitochondria Different-Phenotype (%)” value (HEK-293T; [1])?
A: 2% and 3%

Q: And the “Population Mitotic Cells (%)” value (HEK-293T; [1])?
A: 81% and 68%

Q: What about the “Population Normal (%)” value (HEK-293T; [1]) of the same compound?
A: 93% and 90%

Q: What about the “Population Pyknosed Nuclei (%)” value (HEK-293T; [1]) of the same compound?
A: 7% and 6%

Q: And the “Population Tubulin-Different-Phenotype (%)” value (HEK-293T; [1])?
A: 28% and 31%

Q: What about the “Total Cell Count” value (HEK-293T; [1]) of the same compound?
A: 1219 and 1091

Q: What about the “Population Apoptotic (%)” value (HEK-293T; [2]) of the same compound?
A: 22% and 18%

Q: And the “Population Fragmented Nuclei (%)” value (HEK-293T; [2])?
A: 12% and 7%

Q: What about the “Population Healthy Nuclei (%)” value (HEK-293T; [2]) of the same compound?
A: 84% and 88%

Q: What about the “Population Hoechst High Intensity Objects (%)” value (HEK-293T; [2]) of the same compound?
A: 9% and 11%

Q: And the “Population Membrane Permeable-Phenotype (%)” value (HEK-293T; [2])?
A: 5% and 4%

Q: What about the “Population Mitochondria Different-Phenotype (%)” value (HEK-293T; [2]) of the same compound?
A: 0% and 1%

Q: And the “Population Mitotic Cells (%)” value (HEK-293T; [2])?
A: 77% and 81%

Q: And the “Population Normal (%)” value (HEK-293T; [2])?
A: 90% and 88%

Q: What about the “Population Pyknosed Nuclei (%)” value (HEK-293T; [2]) of the same compound?
A: 2% and 3%

Q: And the “Population Tubulin-Different-Phenotype (%)” value (HEK-293T; [2])?
A: 10% and 14%

Q: What about the “Total Cell Count” value (HEK-293T; [2]) of the same compound?
A: 2926 and 1957

Q: And the “Population Apoptotic (%)” value (HEK-293T; [3])?
A: 5% and 13%

Q: And the “Population Fragmented Nuclei (%)” value (HEK-293T; [3])?
A: 14% and 8%

Q: And the “Population Healthy Nuclei (%)” value (HEK-293T; [3])?
A: 82% and 87%

Q: And the “Population Hoechst High Intensity Objects (%)” value (HEK-293T; [3])?
A: 10% and 11%

Q: What about the “Population Membrane Permeable-Phenotype (%)” value (HEK-293T; [3]) of the same compound?
A: 4% and 3%

Q: What about the “Population Mitochondria Different-Phenotype (%)” value (HEK-293T; [3]) of the same compound?
A: 0%

Q: What about the “Population Mitotic Cells (%)” value (HEK-293T; [3]) of the same compound?
A: 94% and 86%

Q: And the “Population Normal (%)” value (HEK-293T; [3])?
A: 89% and 88%

Q: And the “Population Pyknosed Nuclei (%)” value (HEK-293T; [3])?
A: 2% and 4%

Q: And the “Population Tubulin-Different-Phenotype (%)” value (HEK-293T; [3])?
A: 12% and 17%

Q: What about the “Total Cell Count” value (HEK-293T; [3]) of the same compound?
A: 3198 and 2304
